Assays:
Conditions in all cases: stereoisomer not certain
UniProt Q7TRX0 = target: T1, UniProt Q7TRX0
T1 sequence (whole entry): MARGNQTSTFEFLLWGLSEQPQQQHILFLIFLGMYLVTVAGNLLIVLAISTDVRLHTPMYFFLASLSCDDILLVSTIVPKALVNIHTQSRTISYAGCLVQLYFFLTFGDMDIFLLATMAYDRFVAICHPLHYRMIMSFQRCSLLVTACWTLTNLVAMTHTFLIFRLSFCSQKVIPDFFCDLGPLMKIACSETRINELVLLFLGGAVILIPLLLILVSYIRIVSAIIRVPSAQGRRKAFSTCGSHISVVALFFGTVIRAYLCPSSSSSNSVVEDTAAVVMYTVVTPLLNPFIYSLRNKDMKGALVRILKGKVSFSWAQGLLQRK
How it was run: (§1)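 Values were gathered from published papers (main text and supplementary material), with extra details requested from the original authors when needed, and checked for typos and inconsistencies. Each receptor–molecule pair is called responsive (active) if the original authors judged the measured signal statistically different from baseline, and non-responsive (inactive) otherwise. Assay methods varied by source, often transient mammalian cell-line luciferase assays. Recorded details include cell line, G-protein, co-transfected protein and tags.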

UniProt Q8VF43 = target: T2, UniProt Q8VF43
T2 sequence (whole entry): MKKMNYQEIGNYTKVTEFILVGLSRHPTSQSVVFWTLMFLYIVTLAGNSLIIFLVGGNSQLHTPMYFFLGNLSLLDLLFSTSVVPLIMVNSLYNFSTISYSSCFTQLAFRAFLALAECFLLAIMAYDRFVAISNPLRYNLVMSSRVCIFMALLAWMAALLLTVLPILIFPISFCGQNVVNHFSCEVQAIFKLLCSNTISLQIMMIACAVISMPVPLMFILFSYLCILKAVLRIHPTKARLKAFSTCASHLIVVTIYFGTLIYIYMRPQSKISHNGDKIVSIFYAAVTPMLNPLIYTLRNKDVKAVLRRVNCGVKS
How it was run: as §1

UniProt Q8VF52 = target: T3, UniProt Q8VF52
T3 sequence (whole entry): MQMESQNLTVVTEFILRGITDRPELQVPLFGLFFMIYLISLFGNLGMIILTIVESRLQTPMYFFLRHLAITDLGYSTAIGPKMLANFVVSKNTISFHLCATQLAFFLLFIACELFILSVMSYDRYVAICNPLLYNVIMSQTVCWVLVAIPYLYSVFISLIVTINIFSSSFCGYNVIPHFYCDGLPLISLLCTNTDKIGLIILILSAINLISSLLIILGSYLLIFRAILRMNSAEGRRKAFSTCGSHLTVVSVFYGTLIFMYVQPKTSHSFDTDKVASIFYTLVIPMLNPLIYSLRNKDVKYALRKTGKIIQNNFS
How it was run: as §1

UniProt Q8VFM8 = target: T4, UniProt Q8VFM8
T4 sequence (whole entry): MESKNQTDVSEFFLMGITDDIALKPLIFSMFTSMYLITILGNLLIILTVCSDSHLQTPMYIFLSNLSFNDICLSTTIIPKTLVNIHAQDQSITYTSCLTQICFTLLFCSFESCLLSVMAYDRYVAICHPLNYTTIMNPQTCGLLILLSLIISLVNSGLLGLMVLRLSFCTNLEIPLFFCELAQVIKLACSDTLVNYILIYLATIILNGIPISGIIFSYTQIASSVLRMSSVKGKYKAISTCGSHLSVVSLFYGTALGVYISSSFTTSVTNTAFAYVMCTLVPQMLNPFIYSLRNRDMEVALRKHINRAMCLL
How it was run: as §1

UniProt Q8VF06 = target: UniProt Q8VF06
UniProt Q8VF06, sequence (Q8VF06 as listed by the source): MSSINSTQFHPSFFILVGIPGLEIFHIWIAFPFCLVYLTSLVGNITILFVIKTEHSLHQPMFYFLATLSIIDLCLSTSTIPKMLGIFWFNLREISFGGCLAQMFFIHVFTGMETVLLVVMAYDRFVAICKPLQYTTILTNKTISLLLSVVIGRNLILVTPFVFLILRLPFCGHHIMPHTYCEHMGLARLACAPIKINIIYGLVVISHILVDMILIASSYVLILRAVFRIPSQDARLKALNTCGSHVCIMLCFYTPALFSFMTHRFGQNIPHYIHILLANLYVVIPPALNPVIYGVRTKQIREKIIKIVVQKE
How it was run: as §1

Measured: odorant receptor agonist call

CCCCCCCCCCOC(C)=O
not listed: UniProt Q8VF06
inactive: all other assays above

C=CC(=C)CCC=C(C)C
not listed: UniProt Q8VF06
inactive: all other assays above

CC1(C)CC(=O)CC(=O)C1
not listed: UniProt Q8VF06
inactive: all other assays above

CCCCCCC(C)O (stereo not given)
not listed: UniProt Q8VF06
inactive: all other assays above

CCCCCC(=Cc1ccccc1)C(OC)OC
not listed: UniProt Q8VF06
inactive: all other assays above

CC(C)=C1CCC(C)CC1=O (stereo not given)
not listed: UniProt Q8VF06
inactive: all other assays above

Cc1occc1SSc1ccoc1C
not listed: UniProt Q8VF06
inactive: all other assays above

CCc1ncc(C)nc1CC
not listed: UniProt Q8VF06
inactive: all other assays above

O=C(OCc1ccccc1)c1ccccc1O
not listed: UniProt Q8VF06
inactive: all other assays above

Cc1ccc2c(c1)OCC(=O)CO2
not listed: UniProt Q8VF06
inactive: all other assays above

O=C(O)C1CCC1
not listed: UniProt Q8VF06
inactive: all other assays above

CCCCCCC(=O)OCCCC
not listed: UniProt Q8VF06
inactive: all other assays above

OCC=Cc1ccccc1
not listed: UniProt Q8VF06
inactive: all other assays above

C=CC(=O)CCCCC
not listed: UniProt Q8VF06
inactive: all other assays above

Cc1c(C)c(C)c(C=O)c(C)c1C
active: UniProt Q8VF52
inactive: UniProt Q7TRX0 | UniProt Q8VF43 | UniProt Q8VFM8

COc1nccnc1C(C)C
not listed: UniProt Q8VF06
inactive: all other assays above

CCCC=O
not listed: UniProt Q8VF06
inactive: all other assays above

Cc1ccc(OC(=O)C(C)C)cc1
not listed: UniProt Q8VF06
inactive: all other assays above

CC=Cc1ccc(OC)cc1
not listed: UniProt Q8VF06
inactive: all other assays above

CCCCCCC=CC=O
not listed: UniProt Q8VF06
inactive: all other assays above

Cc1ccccc1OC(=O)C(C)C
not listed: UniProt Q8VF06
inactive: all other assays above

CCOC(=O)CC(C)C
not listed: UniProt Q8VF06
inactive: all other assays above

CCc1ccccc1O
not listed: UniProt Q8VF06
inactive: all other assays above

CCCO
not listed: UniProt Q8VF06
inactive: all other assays above

CCCCCCCCC=CC=O
not listed: UniProt Q8VF06
inactive: all other assays above

COc1nccnc1C
not listed: UniProt Q8VF06
inactive: all other assays above

CCc1ccc(O)cc1
not listed: UniProt Q8VF06
inactive: all other assays above

CCC(C)O (stereo not given)
not listed: UniProt Q8VF06
inactive: all other assays above

CCC=CCCCCC=O
not listed: UniProt Q8VF06
inactive: all other assays above

CCCC(C)C(=O)OCC (stereo not given)
not listed: UniProt Q8VF06
inactive: all other assays above

CC(=O)C=CC1=C(C)CCCC1(C)C
inactive: UniProt Q7TRX0 | UniProt Q8VF43 | UniProt Q8VFM8
active: UniProt Q8VF52

CCOC(=O)C(C)CC (stereo not given)
not listed: UniProt Q8VF06
inactive: all other assays above

O=C(O)CCCCCCCCCC(=O)O
inactive: UniProt Q8VF06

COc1cnccn1
not listed: UniProt Q8VF06
inactive: all other assays above

C=CC(C)=CCC=C(C)CCC=C(C)C
not listed: UniProt Q8VF06
inactive: all other assays above

c1ccc2ncccc2c1
active: UniProt Q8VF52
inactive: UniProt Q7TRX0 | UniProt Q8VF43 | UniProt Q8VFM8

Cc1ccc(C(C)C)c(O)c1
not listed: UniProt Q8VF06
inactive: all other assays above

CC(=O)OCCc1ccccc1
not listed: UniProt Q8VF06
inactive: all other assays above

CCN(CC)CC
not listed: UniProt Q8VF06
inactive: all other assays above

CCCCCCCCOC=O
not listed: UniProt Q8VF06
inactive: all other assays above

CC(C)=CCCC(C)=CCOC(=O)C(C)C
not listed: UniProt Q8VF06
inactive: all other assays above

C=C(CC)CCCC(C)(C)O
not listed: UniProt Q8VF06
inactive: all other assays above

CC(=O)OC1(C)CCC23CC1C(C)(C)C2CCC3C (stereo not given)
inactive: UniProt Q7TRX0 | UniProt Q8VFM8
active: UniProt Q8VF43 | UniProt Q8VF52

CCCCCCC(C=O)=Cc1ccccc1
not listed: UniProt Q8VF06
inactive: all other assays above

CCCCCC(C)O (stereo not given)
not listed: UniProt Q8VF06
inactive: all other assays above

C=C(C)C1CCC(C)C(O)C1 (stereo not given)
not listed: UniProt Q8VF06
inactive: all other assays above

CC(=O)C1(C)CC2=C(CCCC2(C)C)CC1C (stereo not given)
not listed: UniProt Q8VF06
inactive: all other assays above

— the M2OR odorant receptor database
